This is a sample that favours compounds with a hit; in the whole collection about 6.4% have one here.
H69AR inhibit: proliferation blockers of H69AR lung cancer cells, primary screen, cell-based, human, 86K library. AID 598, 2007. viability, % at 10 µM. H69AR lung tumor viability, ATP luminescence, 72 h; hits give low values. 85,000 compounds, 6% hits;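 active means viability at or below 40%; inactive means viability above 40%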;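 further: multidrug resistant small cell line overexpressing MRP-1 efflux transporter; 100% = mean luminescence of untreated control wells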
Jurkat viability: cytotoxicity toward Jurkat T cells, primary screen, cytotoxicity control, cell-based, Jurkat E6.1, 60K MLSMR library; AID 463, 2006; Jurkat E6.1 viability, ATP luminescence, 48 h; 56,000 compounds, 1.2% hits; inhibition, % at 4 µM;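 active means inhibition above the mean inhibition of all tested compounds plus 3 SD, cut at about 28% in these data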
HUVEC inhibit: inhibitors of HUVEC proliferation, primary screen, cell-based, 384-well. CellTiter-Glo luminescence, 72 h; hits give low values. viability, % at 10 µM (by protocol). 86,000 compounds, 1.1% hits. AID 648, 2007;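 active means viability at or below 30%; inactive means viability above 30%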;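 further: 100% = median luminescence of DMSO-only cell control wells on each plate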
Ecoli WT expand: growth inhibitors of wild-type E. coli, primary screen, strain BW25113, expanded library, OD600; 98,000 compounds, 0.15% hits; OD600 absorbance; growth inhibition, % at 100 µM; AID 710, 2007;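 active means growth inhibition above about 50% at one test dose, limit read from the data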;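 further: growth measured after 20 h incubation at 37 °C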
tolC growth inh: growth inhibitors of E. coli tolC mutant, primary screen, strain BW25113 ΔtolC::kan, 384-well; OD615; growth inhibition, % at 10 µM (by protocol); 65,000 compounds, 2.2% hits;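 active means growth inhibition at or above a cutoff equal to the mean over every tested compound plus 3 SD, cut at about 60% in these data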;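 further: growth measured after 20 h incubation at 37 °C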
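Test system – E. coli BW25113 ΔtolC::kan, tolC deletion mutant strain · Detection – OD at 615 nm · Buffer or medium – LB with kanamycin 50 µg/mL · Times – 20 h compound exposure of bacteria at 37 °C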
Lung fibro prol: antiproliferative effect on LL 47 fibroblasts – human, LL 47 cells, CellTiter-Glo luminescence, primary screen. LL 47 human lung fibroblast viability, ATP luminescence; hits give low values. viability, % at 10 µM. 85,000 compounds, 1.1% hits;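 active means viability at or below 50% in the single dose screen; inactive means viability above 50%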;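 further: compound exposure lasted 72 h before the ATP readout; 100% = median luminescence of untreated cell-only wells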
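Material: human LL 47 lung fibroblast cells; quantity: 1,150 cells/well; medium: IMEM plus 15% FBS; doses: 0.1% DMSO in all compound wells; timing: overnight attachment after seeding, then 72 h compound exposure at 37 °C; detection: CellTiter-Glo luminescence; measure: % viability of median cell-only signal; controls: cell-only wells, no compound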
* marks the source's active call; other numbers are inactive results; nt = not tested or not shown.

SMILES	H69AR inhibit	Jurkat viability	HUVEC inhibit	Ecoli WT expand	tolC growth inh	Lung fibro prol
COCCN1C(=O)C(CC(=O)Nc2ccc(C(C)=O)cc2)SC1=Nc1ccccc1 (stereo not drawn)	nt	-5	nt	-5	12	nt
CC1(C)Cc2nc3sc4c(=O)n(CC(=O)NCc5ccco5)cnc4c3cc2CO1	22*	nt	68	1	8	83
CC(=O)N(Cc1ccc(F)cc1)C1=C(NCc2ccccc2)C(=O)c2ccccc2C1=O	3.5*	nt	3.4*	-14	nt	2.6*
Clc1ccc(-c2ccc(/C=N/Nc3cc(N4CCOCC4)nc(N4CCOCC4)n3)o2)cc1	30*	nt	13*	nt	nt	74
Cc1cc(C(=O)CSc2nc3ccccc3o2)c(C)n1C1CC1	99	-3	92	-6	76*	100
CCOC(=O)c1cc(C#N)c(SCC(=O)c2cc(C#N)c(SC)nc2C)nc1C	12*	3	63	nt	6	nt
COC(=O)c1ccccc1NC(=O)C1CCCN(S(=O)(=O)c2ccc(OC)cc2)C1 (stereo not drawn)	87	1	77	-8	44	97
Cc1cc(S(=O)(=O)Nc2ccc3ccccc3c2)c(C)s1	12*	nt	55	-8	nt	72
O=C(Nc1cccnc1)c1ccc(COc2ccccc2Br)o1	44	27	24*	-2	44	59
Cc1ccc(/C=C/C(=O)c2ccccc2)cc1	85	nt	79	6	nt	49*
CCN(CC)c1nc2c(s1)C(=O)CC(C)(C)C2	96	nt	99	-6	nt	99
COC(=O)c1ccc(-c2ccco2)n1Cc1ccccc1Cl	75	nt	100	-3	nt	94
CCOc1ccc2[nH]c(=O)c(CN(Cc3ccccc3)C(=O)N3CCCC3)cc2c1	nt	-6	nt	-11	0	nt
COc1ccc2nc(NC(=O)C3CCCN3S(=O)(=O)c3ccc(C)cc3)sc2c1 (stereo not drawn)	81	-1	94	-16	18	107
CCSC1=NC2(CCCCC2)Nc2sc3c(c21)CCCC3	2.2*	nt	78	8	nt	89
CC(C)(C)n1nnnc1CN(Cc1ccco1)Cc1cc2cc3c(cc2[nH]c1=O)OCO3	35*	-2	82	-1	-1	86
N#Cc1ccsc1NC(=O)CSc1ncnc2ccccc12	38*	4	83	3	9	78
CCOC(=O)CSc1nnc(CNc2ccc(Cl)cc2)n1Cc1ccccc1	100	nt	101	nt	nt	107
CCc1nc(NC(C)C)c2oc3ccccc3c2n1	69	nt	101	7	7	96
Cc1oc2c(cc(NS(=O)(=O)c3cccs3)c3ccccc32)c1C(=O)OC(C)C	73	nt	76	nt	nt	91
COC(=O)c1ccc(Sc2ccccc2NS(=O)(=O)c2ccc(C)cc2)nc1	nt	nt	nt	-5	nt	nt
CSc1cccc(-n2cc(-c3ccc4c(c3)OCO4)[nH]c2=O)c1	25*	nt	52	-9	17	70
Cc1ccc(Cn2ccc(NC(=O)c3cc4nc(-c5ccco5)cc(C(F)(F)F)n4n3)n2)cc1	35*	nt	68	-4	nt	67
COc1ccc(CCn2c(-c3ccco3)nc3nc4ccccc4nc32)cc1	58	10	96	-2	19	95
CS(=O)(=O)N1CC(C(=O)NC2CC2)Oc2ccc(Cl)cc21 (stereo not drawn)	nt	nt	nt	8	nt	nt
SMILES	H69AR inhibit	Jurkat viability	HUVEC inhibit	Ecoli WT expand	tolC growth inh	Lung fibro prol
COc1ccc(OC)c(N(CC(=O)Nc2cccnc2)S(=O)(=O)c2ccccc2)c1	85	nt	92	-7	nt	94
CCCCCCc1cc2cc(-c3nnc(-c4ccccc4OC)o3)c(=O)oc2cc1O	3.0*	nt	63	-8	nt	72
COc1ccc(C(=O)c2ccc(OC)cc2O)c(O)c1	32*	3	90	-3	14	89
O=C(CCSc1nnc(-c2ccncc2)o1)Nc1cccc2ccccc12	37*	nt	90	nt	nt	88
Nc1nnnn1/N=C/c1cccc(Oc2ccccc2)c1	93	nt	98	-2	18	94
CC1(C)Cc2ccccc2C(NNC(=O)c2ccccn2)=N1	30*	nt	85	8	nt	46*
CC(C)Cc1cc(C(=O)Nc2sc3c(c2C#N)CCCC3)no1	91	0	97	-2	79*	91
COc1ccc(C(=O)Nc2ccc(Cl)cc2C(=O)NCc2ccco2)cc1	29*	nt	63	nt	nt	84
CCCn1c(/N=C/c2cc(OC)ccc2O)nc2ccccc21	40*	-5	82	18	5	108
O=C(Nc1cccc(-c2nnc(-c3ccco3)o2)c1)C(c1ccccc1)c1ccccc1	78	nt	89	-13	nt	104
CCOCC(=O)Nc1ccc(S(=O)(=O)NCCc2ccccc2)cc1	15*	8	110	0	8	104
O=C1COc2ccc(C(=O)CSc3nnnn3-c3ccccc3)cc2N1	103	-3	103	-4	-17	102
COC(=O)C(/C=N/OCc1ccc([N+](=O)[O-])cc1)NC(=O)c1cccc(Cl)c1 (stereo not drawn)	96	nt	97	-5	nt	103
CN(C)c1ccc(-c2noc(-c3ccccc3O)n2)cc1	68	-1	76	-20	-16	80
O=C(CC(O)(c1ccccc1)C(F)(F)C(F)F)c1cccs1 (stereo not drawn)	99	-1	89	10	13	93
Cc1cccc(/C=c2\s/c(=C\C(=O)C(C)(C)C)[nH]c2=O)c1	6.8*	nt	61	-10	nt	74
CC(C)OCCCNc1ncnc2c1[nH]c1ccccc12	41	67*	72	16	100*	87
CC(C)C1C(C#N)=C(N)Oc2n[nH]c(-c3cccs3)c21 (stereo not drawn)	105	4	99	-8	11	104
Nc1nc(-c2ccccc2)cc(N2CCCCC2)n1	23*	78*	57	7	23	56
O=C(CSc1oc(-c2ccc(F)cc2)nc1S(=O)(=O)c1ccc(F)cc1)NCC1CCCO1 (stereo not drawn)	49	nt	61	-15	2	14*
CC(C)(C)C(=O)/C(C#N)=c1\s/c(=C\c2ccncc2)c(=O)n1CCCN1CCOCC1	74	-6	1.8*	nt	-8	nt
CCN(CC)S(=O)(=O)c1ccc(Cc2ncc(C(F)(F)F)cc2Cl)s1	79	nt	108	2	nt	94
O=C(Nc1ccn(-c2ccccc2)n1)c1ccc(S(=O)(=O)N2CCCCCC2)cc1	79	34*	92	-22	31	105
Cc1cc(OCCCCCNCCO)cc(C)c1Cl	37*	1	73	26	5	75
COc1ccc(OC)c(S(=O)(=O)N(C)CC(=O)N2CCN(c3cccc(Cl)c3)CC2)c1	78	4	78	-12	17	93
Cc1nc(NC(=O)c2ccccc2)sc1-c1csc(NCc2ccccc2)n1	54	nt	77	-31	nt	92
COc1ccc(-c2nnc(SCC(=O)c3[nH]c(C)c(C(C)=O)c3C)o2)cc1	5.3*	1	53	-15	-4	60
COc1ccc2c(c1OC)C(=O)O[C@@H]2[C@H]1c2c(cc3c(c2OC)OCO3)CCN1C	30*	nt	90	nt	9	88
